Data from PMC11549336 (Communications Biology, 2024).

Target: recombinant Plk1 PBD (Plk1 367-603aa) (Homo sapiens, UniProt P53350)
Assay: Peptide binding assay by isothermal titration calorimetry
Settings: ITC; listed as pT600/pT608 peptide
In short: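 Protein and peptides were dialysed against 50 mM NaP, 150 mM NaCl, 0.5 mM TCEP, pH 7.5, with concentrations set by A280. ITC at 25 °C, 750 rpm stirring. […] Buffer-only controls subtracted; data fitted to a single-site model.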

Chain of recombinant Plk1 PBD (Plk1 367-603aa) (P53350 367-603): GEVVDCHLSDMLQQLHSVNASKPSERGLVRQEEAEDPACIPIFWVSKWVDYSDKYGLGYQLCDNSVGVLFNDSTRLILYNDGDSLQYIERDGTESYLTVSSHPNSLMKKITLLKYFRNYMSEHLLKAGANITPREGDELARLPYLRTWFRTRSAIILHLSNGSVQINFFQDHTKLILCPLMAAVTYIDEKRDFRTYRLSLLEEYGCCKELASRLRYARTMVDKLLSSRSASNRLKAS

FRNVpTICPNPEDpTCDFARA [BubR1^596-614 (FRNVpTICPNPEDpTCDFARA)]
binding of peptide to recombinant Plk1 PBD, in words: could not detect any interaction
